SENP8 block-1: SENP8 protease inhibitors, primary screen, biochemical, luminescence. Sentrin-specific protease 8 (Homo sapiens), Q96LD8. purified SENP8, Z-RLRGG-aminoluciferin cleavage. inhibition, % at 10 µM. 330,000 tested, 1.2% active. AID 2540, 2010; in the data active means inhibition above about 50%
SENP7 block: SENP7 protease inhibitors, primary screen, biochemical, luminescence, uHTS; Sentrin-specific protease 7 (Homo sapiens), Q9BQF6; recombinant SENP7, Z-RLRGG-aminoluciferin luminescence, 40 min; inhibition, % at 5 µM; 330,000 tested, 1.5% active; AID 434973, 2010;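 active means inhibition above about 50% at the single test dose, limit read from the data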
Target sequence (Q9BQF6 706-1050 limits assumed): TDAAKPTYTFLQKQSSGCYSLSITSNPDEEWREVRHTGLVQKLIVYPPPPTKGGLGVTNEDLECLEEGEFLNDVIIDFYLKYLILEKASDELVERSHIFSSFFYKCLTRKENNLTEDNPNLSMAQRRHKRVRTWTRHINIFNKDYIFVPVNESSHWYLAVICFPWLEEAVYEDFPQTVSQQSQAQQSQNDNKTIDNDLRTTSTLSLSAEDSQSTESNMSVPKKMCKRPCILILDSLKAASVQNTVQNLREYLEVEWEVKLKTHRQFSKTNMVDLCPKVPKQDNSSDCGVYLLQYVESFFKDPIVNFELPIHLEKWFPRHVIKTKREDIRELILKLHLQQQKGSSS
SENP8 block-2: human SENP8 protease inhibitors, primary screen, biochemical, fluorescence, Nedd8 protein substrate, uHTS; AID 602440, 2012; 360,000 tested, 0.64% active; recombinant SENP8; inhibition, % at 20 µM; Sentrin-specific protease 8 (Homo sapiens), Q96LD8; in the data active means inhibition mostly above about 40%, no sharp cut-off; inactive means mostly below about 27%
UBC13 inh: UBC13 polyubiquitin chain formation inhibitors, primary screen, biochemical, TR-FRET, uHTS | inhibition, % at 20 µM | AID 485273, 2010 | 330,000 tested, 0.47% active | Ubiquitin-conjugating enzyme E2 N (Homo sapiens), P61088; in the data active means inhibition above about 45%, passing the limit was not always enough
Target sequence (P61088 whole entry, looked up): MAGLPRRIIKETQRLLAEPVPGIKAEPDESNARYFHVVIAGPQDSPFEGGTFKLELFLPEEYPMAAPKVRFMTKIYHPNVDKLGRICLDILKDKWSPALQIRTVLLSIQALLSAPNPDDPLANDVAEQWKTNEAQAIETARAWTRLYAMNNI
SENP6 inh: SENP6 protease inhibitors, primary screen, biochemical, luminescence, uHTS | AID 2599, 2010 | 330,000 tested, 1.8% active | Recombinant SENP6 catalytic domain, aminoluciferin luminescence | inhibition, % at 10 µM | Sentrin-specific protease 6 (Homo sapiens), Q9GZR1;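 active means inhibition above about 50% at the single tested dose, limit read from the data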
Apaf1 inhib: inhibitors of human Apaf-1 apoptosome, primary screen, biochemical, DEVD-Rh110 fluorescence, uHTS. reconstituted apoptosome caspase-3 activity. 330,000 tested, 0.71% active. inhibition, % at 20 µM. AID 489030, 2010; active means inhibition of at least 40% at 20 µM
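Material: reconstituted apoptosome with Apaf-1, cytochrome c, caspase-9, procaspase-3, dATP; medium: pH 7.5 Hepes buffer with CHAPS, BSA, DTT; also added: cytochrome c and DEVD-Rh110 substrate; timing: 30 min plus 50 min, RT; signal: Rh110 fluorescence intensity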
Apaf-1 inh conf: Apaf-1 inhibitors, single-dose retest, confirmation, biochemical, fluorescence, DEVD-Rh110, 20 µM. shares compounds with Apaf1 inhib. reconstituted apoptosome, caspase-3 DEVD-Rh110 fluorescence. inhibition, % at 20 µM. 1,800 tested, 25% active. AID 504614, 2011;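 active means mean inhibition of at least 40% at 20 µM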
Rh110 interf inh: Rh110 fluorescence interference by putative Apaf-1 inhibitors, confirmation, artefact control for Apaf-1 inhibitor project, biochemical, 20 µM | shares compounds with Apaf1 inhib | quenched caspase reaction | activation (fluorescence interference), % at 20 µM | AID 504615, 2011 | 1,800 tested, under 10 active;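 active means signal rise of 40% or more at 20 µM, treated as a fluorescence artifact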
Apaf1 inh interf: fluorescence interference of Apaf-1 inhibitor hits, dose response, artefact control for Apaf-1 inhibitor project | fluorescence interference counterscreen, Apaf-1 assay format | IC50, µM | 460 tested, under 10 active | AID 588538, 2011 | shares compounds with Apaf1 inhib; call rule not given here
Hits are given with their value. A selection: hits, their analogues and other compounds. The true share with any hit is near 3%.

`O=P(CCCCCCCCCP(=O)(c1ccccc1)c1ccccc1)(c1ccccc1)c1ccccc1` gave SENP8 block-1 inactive, SENP7 block inactive, SENP8 block-2 inactive, UBC13 inh inactive, SENP6 inh inactive, Apaf1 inhib 53, Apaf-1 inh conf inactive and Rh110 interf inh inactive.
For COc1ccccc1C1c2ccc3ccccc3c2Oc2ncn(CCN(C)C)c(=N)c21 (centres undefined) the results were SENP8 block-1 inactive, SENP7 block inactive, SENP8 block-2 inactive, UBC13 inh inactive, SENP6 inh inactive and Apaf1 inhib inactive.
For CNC(=S)N1CCC(NC(=O)C23CC4CC(CC(C4)C2)C3)CC1 the results were SENP8 block-1 inactive, SENP7 block inactive, SENP8 block-2 inactive, UBC13 inh inactive, SENP6 inh inactive and Apaf1 inhib inactive.
O=C(O)CSc1nc2ccccc2o1 was read as SENP8 block-1 inactive, SENP7 block inactive, SENP8 block-2 inactive, UBC13 inh inactive, SENP6 inh inactive and Apaf1 inhib inactive.
Screening CNC(=O)/C(C#N)=c1\s/c(=C/C(=O)OC)c(=O)n1-c1ccccc1 returned SENP8 block-1 inactive, SENP7 block inactive, SENP8 block-2 inactive, UBC13 inh inactive, SENP6 inh inactive and Apaf1 inhib inactive.
c1ccc(Cn2c(Cn3c(-c4cnccn4)nc4ccccc43)nc3ccccc32)cc1 was read as SENP8 block-2 inactive.
`COCc1ccc(CN2CCC(C(=O)Nc3cccc(-c4cccc(Cl)c4)c3)CC2)o1` gave SENP8 block-1 inactive, SENP7 block inactive, SENP8 block-2 inactive, UBC13 inh inactive, SENP6 inh inactive, Apaf1 inhib 49, Apaf-1 inh conf inactive and Rh110 interf inh inactive.
For O=C(NCc1ccccc1)c1ccc2nnsc2c1 the results were SENP8 block-1 inactive, SENP7 block inactive, SENP8 block-2 inactive, UBC13 inh inactive, SENP6 inh inactive and Apaf1 inhib inactive.
CCC(CN(C)C)Oc1cc(NCc2ccccc2)c2ncn(C(C)C)c2c1 (centres undefined) was read as SENP8 block-1 83, SENP7 block 87, SENP8 block-2 inactive, UBC13 inh inactive, SENP6 inh inactive, Apaf1 inhib 98, Apaf-1 inh conf 80, Rh110 interf inh inactive and Apaf1 inh interf inactive.
`CC(CC(=O)c1ccccc1)=NCC(O)CN=C(C)CC(=O)c1ccccc1` (centres undefined) gave SENP8 block-2 inactive.
Screening COCCN(C(=O)CSc1nnc(-c2ccc(F)cc2)n1N)c1c(N)n(CC(C)C)c(=O)[nH]c1=O returned SENP8 block-2 inactive.
For CN(Cc1ccc(Cl)cc1)C(=O)c1[nH]c(C(F)(F)F)nc1-c1ccccc1 the results were SENP8 block-2 inactive.
`O=C(c1ccc(Cl)cc1)c1ccc(CN2C(=O)c3ccccc3C2=O)o1` gave SENP8 block-1 inactive, SENP7 block inactive, SENP8 block-2 inactive, UBC13 inh inactive, SENP6 inh inactive and Apaf1 inhib inactive.
Screening COc1ccc(N)cc1-n1c(C)ccc1C returned SENP8 block-1 inactive, SENP7 block inactive, SENP8 block-2 inactive, UBC13 inh inactive, SENP6 inh inactive, Apaf1 inhib 83.7, Apaf-1 inh conf inactive and Rh110 interf inh inactive.
For O=C(O)c1ccc(COc2ccc(CO)cc2Cl)cc1 the results were SENP8 block-1 inactive, SENP7 block inactive, SENP8 block-2 inactive, UBC13 inh inactive, SENP6 inh inactive and Apaf1 inhib inactive.
For Cc1[nH]n(-c2ccccc2)c(=O)c1N=Nc1cccc(S(=O)(=O)N2CCOCC2)c1 the results were SENP8 block-1 inactive, SENP7 block inactive, SENP8 block-2 inactive, UBC13 inh inactive, SENP6 inh inactive, Apaf1 inhib 45.7, Apaf-1 inh conf inactive and Rh110 interf inh inactive.
CC(C)Cn1c(N)c(C(=O)COC(=O)C2CCCCC2)c(=O)n(C)c1=O was read as SENP8 block-1 inactive, SENP7 block inactive, SENP8 block-2 inactive, UBC13 inh inactive, SENP6 inh inactive, Apaf1 inhib 42.7, Apaf-1 inh conf inactive and Rh110 interf inh inactive.
For CCCN(CC(=O)Nc1ccccc1C)C(=O)CCCOc1ccc(Br)cc1 the results were SENP8 block-1 inactive, SENP7 block inactive, SENP8 block-2 inactive, UBC13 inh inactive, SENP6 inh inactive, Apaf1 inhib 53, Apaf-1 inh conf 43, Rh110 interf inh inactive and Apaf1 inh interf inactive.
Screening CN1CCN(c2ccc(S(=O)(=O)N3CCCCC3)cc2NC(=O)/C=C/c2ccc(Cl)c([N+](=O)[O-])c2)CC1 returned SENP8 block-1 inactive, SENP7 block inactive, SENP8 block-2 inactive, UBC13 inh inactive, SENP6 inh inactive, Apaf1 inhib 51.2, Apaf-1 inh conf inactive and Rh110 interf inh inactive.
Screening Cn1ccc2cc3c(cc21)CCN3C(=O)Nc1cccnc1 returned SENP8 block-1 inactive, SENP7 block inactive, SENP8 block-2 inactive, UBC13 inh inactive, SENP6 inh inactive, Apaf1 inhib 66.0, Apaf-1 inh conf inactive and Rh110 interf inh inactive.
For Cc1cc(/C=N/n2cnnc2)c(C)n1-c1ccc(OCc2ccc(Cl)cc2Cl)cc1 the results were SENP8 block-1 inactive, SENP7 block inactive, SENP8 block-2 inactive, UBC13 inh inactive, SENP6 inh inactive, Apaf1 inhib 45.6, Apaf-1 inh conf inactive and Rh110 interf inh inactive.
COc1cccc(OC)c1C(=O)Nc1nc2cc3c(cc2s1)OCO3 was read as SENP8 block-1 inactive, SENP7 block inactive, SENP8 block-2 inactive, UBC13 inh inactive, SENP6 inh inactive and Apaf1 inhib inactive.
Screening CC[C@H](C)[C@@H]1NC(=O)[C@H]([C@@H](C)CC)NC(=O)[C@@H](CC(C)C)NC(=O)[C@H](Cc2ccccc2)NC(=O)[C@H](Cc2ccccc2)NC(=O)[C@@H]2CCCN2C(=O)[C@@H]2CCCN2C(=O)[C@H](C(C)C)NC(=O)[C@H](CC(C)C)NC1=O returned SENP8 block-1 inactive, SENP7 block inactive, SENP8 block-2 inactive, UBC13 inh inactive, SENP6 inh inactive, Apaf1 inhib 54, Apaf-1 inh conf inactive and Rh110 interf inh inactive.
COCCCNC(=O)c1c(N)n(-c2ccccc2)c2nc3ccccc3nc12 was read as SENP8 block-1 inactive, SENP7 block inactive, SENP8 block-2 inactive, UBC13 inh inactive, SENP6 inh inactive, Apaf1 inhib 84, Apaf-1 inh conf inactive and Rh110 interf inh inactive.

Screens from PubChem BioAssay.
